Where “and” joins values, the source holds several entries; their conditions need not be identical. Equal values may be shown once. Blank lines part the entries; values can stand above or below the molecule they belong to.
How the values were obtained:
Canis familiaris [1] = species: Canis familiaris; assay: Maximum percent change in functional refractory period (FRP) at 100 uM on Canine ventricular muscle fibre; value ranges from 7-26; design: species or system Canis lupus familiaris, Muscle tissue
In short: (§1)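 Canine right ventricular papillary muscle strips were superfused at 36 ± 0.5 °C with saline gassed with 95% O2/5% CO2. Diastolic threshold was found with 2-ms stimuli at 4000 ms cycle length, then pacing at 4× threshold for 60 min equilibration. FRP was measured at 1000 ms cycle length by S1-S2 premature stimulus after every tenth S1. Conduction time came from a bipolar electrogram. Various compound concentrations were tested, one compound per strip, with vehicle controls. Percent change from control was taken at 10 µM, or the maximum change with its concentration; for N ≥ 3, mean with range.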

Canis familiaris [2] = species: Canis familiaris; assay: The maximum change from control in the rate of rise of phase 0 of the action potential at 10 uM concentration on Canine Purkinje fibers.; design: species or system Canis lupus familiaris, Purkinje fiber; details: dog
In short: (§2)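 Canine Purkinje fibers were held in oxygenated (95% O2–5% CO2) physiological saline, pH 7.35–7.40, at 36 ± 0.5 °C and paced at 1.0 Hz with 2-ms pulses at twice diastolic threshold. Intracellular microelectrodes (3 M KCl) recorded Vmax and APD95 simultaneously. After up to 1 h of stabilization, compounds were tested from 10^-8 to 10^-3 M with 30 min per concentration. One compound per fiber, with vehicle controls. For N ≥ 3, values are the mean with the range.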

Canis familiaris [3] = species: Canis familiaris; assay: Maximum percent change in repolarization at 10 uM concentration on Canine Purkinje fibers.; type: functional, Canis lupus familiaris, Purkinje fiber
In short: (§3)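 Isolated canine Purkinje fibers were superfused with physiological saline gassed with 95% O2/5% CO2 (pH 7.35–7.40) at 36 ± 0.5 °C. Paced at 1.0 Hz with 2-ms pulses at twice diastolic threshold. After up to 1 h stabilization, compounds were tested over 10^-8 to 10^-3 M, 30 min per concentration, one compound per fiber, with vehicle controls. Intracellular microelectrodes (3 M KCl) recorded Vmax and APD95; maximum percent change from control is reported with its concentration.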

Canis familiaris [4] = species: Canis familiaris; assay: Percent change from control in the functional refractory period (FRP) at 10 uM concentration on Canine ventricular muscle fibre; value ranges from 2-17; design: species or system Canis lupus familiaris, Muscle tissue; in short: as §1
Canis familiaris [5] = species: Canis familiaris; assay: Maximum percent change in repolarization at 100 uM concentration on Canine Purkinje fibers.; type: functional, Canis lupus familiaris, Purkinje fiber; in short: as §3
Canis familiaris [6] = species: Canis familiaris; assay: Percent change from control in the rate of rise of phase 0 of the action potential at 10 uM concentration on Canine Purkinje fibers; value ranges from 8.0-4.0; design: species or system Canis lupus familiaris, Purkinje fiber; details: dog
Canis familiaris [7] = species: Canis familiaris; assay: Percent change from control in conduction time (CT) at 10 uM concentration tested on Canine ventricular muscle fibre; value ranges from -12.0-2.0; type: functional, Canis lupus familiaris, Muscle tissue; in short: as §1
Canis familiaris [8] = species: Canis familiaris; assay: Percent change in repolarization at 10 Purkinje fibers.; type: functional, Canis lupus familiaris, Purkinje fiber; in short: as §2
Canis familiaris [9] = species: Canis familiaris; assay: Maximum percent change in conduction time (CT) at 1 uM concentration tested on Canine ventricular muscle fibre; type: functional, Canis lupus familiaris, Muscle tissue; in short: as §1
Canis familiaris [10] = species: Canis familiaris; assay: The maximum percent change from control in the rate of rise of phase 0 of the action potential at 100 uM concentration on Canine Purkinje fibers.; design: species or system Canis lupus familiaris, Purkinje fiber; details: dog, in vitro; in short: as §2
Canis familiaris [11] = species: Canis familiaris; assay: Maximum percent change in conduction time (CT) at 100 uM concentration tested on Canine ventricular muscle fibre; type: functional, Canis lupus familiaris, Muscle tissue; in short: as §1
Canis familiaris [12] = species: Canis familiaris; assay: Maximum percent change in functional refractory period (FRP) at 1 uM on Canine ventricular muscle fibre.; design: species or system Canis lupus familiaris, Muscle tissue; in short: as §1
Canis familiaris [13] = species: Canis familiaris; assay: Maximum percent change in conduction time (CT) at 10 uM concentration tested on Canine ventricular muscle fibre; type: functional, Canis lupus familiaris, Muscle tissue; in short: as §1
Canis familiaris [14] = species: Canis familiaris; assay: Maximum Percent change from control in the rate of rise of phase 0 of the action potential at 30 uM concentration on Canine Purkinje fibers.; design: species or system Canis lupus familiaris, Purkinje fiber; details: dog, in vitro; in short: as §3
Canis familiaris [15] = species: Canis familiaris; assay: Percent change from control in the functional refractory period (FRP) at 10 uM conc. on Canine ventricular muscle fibre.; design: species or system Canis lupus familiaris, Muscle tissue; in short: as §1
Canis familiaris [16] = species: Canis familiaris; assay: Maximum Percent change from control in the rate of rise of phase 0 of the action potential at 100 uM concentration on Canine Purkinje fibers.; type: Canis lupus familiaris, Purkinje fiber; details: dog, in vitro; in short: as §3
Canis familiaris [17] = species: Canis familiaris; assay: Maximum percent change in functional refractory period (FRP) at 100 uM on Canine ventricular muscle fibre.; design: species or system Canis lupus familiaris, Muscle tissue; in short: as §1
Cavia porcellus = species: Cavia porcellus; assay: Concentration of compound which gives a 20% decrease in contractile force was tested on papillary muscle of guinea pig, activity was expressed as EC-20.; type: functional; details: Muscle tissue
In short: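 Contractile force measured in an isolated cardiac muscle preparation. Value is the concentration giving a 20% decrease in force of contraction. NR marks that this decrease was not reached. Values come from individual experiments; for N ≥ 3, the mean is given with the range.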

Canis familiaris [18] = species: Canis familiaris; assay: Percent change in repolarization at 10 Purkinje fibers.; value ranges from -19 - 1; type: functional, Canis lupus familiaris, Purkinje fiber; in short: as §2
Canis familiaris [19] = species: Canis familiaris; assay: Maximum percent change in repolarization at 30 uM concentration on Canine Purkinje fibers.; type: functional, Canis lupus familiaris, Purkinje fiber; in short: as §3
Canis familiaris [20] = species: Canis familiaris; assay: Maximum percent change in conduction time (CT) at 0.1 uM concentration tested on Canine ventricular muscle fibre; type: functional, Canis lupus familiaris, Muscle tissue; in short: as §1
Canis familiaris [21] = species: Canis familiaris; assay: Percent change from control in the rate of rise of phase 0 of the action potential at 10 uM concentration on Canine Purkinje fibers.; value ranges from -17 - -7; type: organism-based, Canis lupus familiaris, Purkinje fiber; details: dog, in vitro
Canis familiaris [22] = species: Canis familiaris; assay: Percent change from control in conduction time (CT) at 10 uM concentration tested on Canine ventricular muscle fibre.; type: functional, Canis lupus familiaris, Muscle tissue; in short: as §1
Canis familiaris [23] = species: Canis familiaris; assay: The maximum percent change in action potential (Vmax ) at concentration observed (100 uM was tested on Canine Purkinje fibers.; design: species or system Canis lupus familiaris, Purkinje fiber; details: dog; in short: as §2
Canis familiaris [24] = species: Canis familiaris; assay: Percent change from control in conduction time (CT) at 10 uM concentration tested on Canine ventricular muscle fibre.; M is minimal(<10% change in CT); type: functional; details: Canis lupus familiaris, Muscle tissue; in short: as §1
Canis familiaris [25] = species: Canis familiaris; assay: Maximum percent change in repolarization at 1 uM concentration on Canine Purkinje fibers.; type: functional, Canis lupus familiaris, Purkinje fiber; in short: as §3
Canis familiaris [26] = species: Canis familiaris; assay: Maximum Percent change from control in the rate of rise of phase 0 of the action potential at 1 uM concentration on Canine Purkinje fibers.; design: species or system Canis lupus familiaris, Purkinje fiber; in short: as §3
Canis familiaris [27] = species: Canis familiaris; assay: Maximum percent change in functional refractory period (FRP) at 100 uM on Canine ventricular muscle fibre.; value ranges from -3 - 26; design: species or system Canis lupus familiaris, Muscle tissue; in short: as §1
Canis familiaris [28] = species: Canis familiaris; assay: Percent change from control in the rate of rise of phase 0 of the action potential at 10 uM concentration on Canine Purkinje fibers.; value ranges from -18 - -4; type: organism-based, Canis lupus familiaris, Purkinje fiber; details: dog, in vitro
Canis familiaris [29] = species: Canis familiaris; assay: Maximum percent change in conduction time (CT) at 100 uM concentration tested on Canine ventricular muscle fibre; value ranges from 6-27; type: functional, Canis lupus familiaris, Muscle tissue; in short: as §1
Canis familiaris [30] = species: Canis familiaris; assay: Percent change from control in the functional refractory period (FRP) at 10 uM conc. on Canine ventricular muscle fibre.; value ranges from -1 - 16; design: species or system Canis lupus familiaris, Muscle tissue; in short: as §1
Canis familiaris [31] = species: Canis familiaris; assay: Percent change in repolarization at 10 Purkinje fibers.; value ranges from -6 -2; type: functional, Canis lupus familiaris, Purkinje fiber; in short: as §2

Vmax (Canis familiaris [2]): 4% | Vmax (Canis familiaris [6]): -1.5% | Vmax (Canis familiaris [10]): -10%
SMILES: CCN(CC)CCNC(=O)c1ccc(N)cc1 [PROCAINAMIDE]
FRP (Canis familiaris [1]): 14.3% | APD95 (Canis familiaris [3]): 1% | FRP (Canis familiaris [4]): 8.7% | APD95 (Canis familiaris [5]): 3% | CT (Canis familiaris [7]): -3% | APD95 (Canis familiaris [8]): -1% | CT (Canis familiaris [9]): 5% | CT (Canis familiaris [11]): 4%

Vmax (Canis familiaris [14]): -20% and -26% | Vmax (Canis familiaris [16]): -45% | Vmax (Canis familiaris [21]): -11%
SMILES: CCN(CC)CCCNC(=O)c1cc2cccc(O)c2[nH]1
FRP (Canis familiaris [12]): 8% | CT (Canis familiaris [13]): -23% | APD95 (Canis familiaris [5]): -53% | FRP (Canis familiaris [15]): 9% | FRP (Canis familiaris [17]): 19% | EC20 (Cavia porcellus): 36 µM | APD95 (Canis familiaris [18]): -10% | APD95 (Canis familiaris [19]): -14% | CT (Canis familiaris [20]): -8% | CT (Canis familiaris [22]): -3%

Vmax (Canis familiaris [14]): -22% and -26% | Vmax (Canis familiaris [23]): -19% | Vmax (Canis familiaris [26]): -14% | Vmax (Canis familiaris [28]): -10.5%
SMILES: CCN(CC)CCNC(=O)c1cccc2[nH]ccc12
APD95 (Canis familiaris [5]): -25% | CT (Canis familiaris [24]): Minimal | APD95 (Canis familiaris [25]): -6% | FRP (Canis familiaris [27]): 10.7% | APD95 (Canis familiaris [19]): -20% | CT (Canis familiaris [29]): 14.7% | FRP (Canis familiaris [30]): 6.3% | APD95 (Canis familiaris [31]): -3%

From ChEMBL document CHEMBL1124429, “Heterocyclic analogues of benzamide antiarrhythmic agents” (J Med Chem, 1989)
